Test results: ChEMBL document CHEMBL1147088, “Small molecule obatoclax (GX15-070) antagonizes MCL-1 and overcomes MCL-1-mediated resistance to apoptosis” (Proc Natl Acad Sci U S A, 2007)
Each block holds one compound with its values, some of them ahead of it. The source made the active and inactive calls. The calls are words filed in the database; no cut-off is given here.

How the values were obtained:
[1] = target: Apoptosis regulator Bcl-2 (Homo sapiens, UniProt P10415); test: Binding affinity to BCL2
KB [2] = test: Depletion of cytochrome c in mitochondria of human KB cells at 2.0 uM; type: functional, cell-based
In short: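 Mitochondria isolated from KB cells were incubated 30 min at 37°C with DMSO or compound, then reisolated. Mitochondrial pellet and post-mitochondrial supernatant were analysed by SDS/PAGE and cytochrome c immunoblot, with actin and a control protein as loading controls.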

Eu-Myc [3] = test: Induction of apoptosis in mouse Eu-Myc cells overexpressing MCL1 assessed as inhibition of colony formation at 1 uM; type: functional, cell-based
Eu-Myc [4] = test: Induction of apoptosis in mouse Eu-Myc cells overexpressing BCL2 assessed as inhibition of colony formation at 1 uM; type: functional, cell-based
Eu-Myc [5] = test: Induction of apoptosis in mouse Eu-Myc cells overexpressing A1 assessed as inhibition of colony formation at 1 uM; type: functional, cell-based
KB [6] = test: Cytotoxicity against BCL2 overexpressing human KB cells transfected with MCL1 siRNA assessed as annexin 5 reactivity at 0.5 uM after 72 hrs by flow cytometry; type: functional
KB [7] = test: Cytotoxicity against BCL2 overexpressing human KB cells transfected with MCL1 siRNA assessed as propidium iodide uptake at 0.5 uM after 72 hrs by flow cytometry; type: functional
KB [8] = test: Cytotoxicity in human KB cells overexpressing BCL2 at 0.1 uM; type: functional, cell-based
KB [9] = test: Cytotoxicity in human KB cells overexpressing BCL2 at 0.5 uM; type: functional, cell-based
KB [10] = test: Cytotoxicity in human siRNA-mediated-MCL1-kncok down KB cells overexpressing BCL2 at 0.5 uM; type: functional, cell-based
KB [11] = test: Cytotoxicity against BCL2 overexpressing human KB cells transfected with luciferase siRNA assessed as propidium iodide uptake at 0.5 uM after 72 hrs by flow cytometry; type: functional
KB [12] = test: Cytotoxicity against BCL2 overexpressing human KB cells transfected with luciferase siRNA assessed as annexin 5 uptake at 0.5 uM after 72 hrs by flow cytometry; type: functional
[13] = Cytotoxicity against mouse B16-F1 cells transfected with MCL1 siRNA assessed as assessed as annexin 5 uptake at 100 nM after 24 hrs by flow cytometry; type: functional
[14] = Cytotoxicity against mouse B16-F1 cells transfected with luciferase siRNA assessed as assessed as annexin 5 uptake at 100 nM after 24 hrs by flow cytometry; type: functional

Sequence of Apoptosis regulator Bcl-2 (P10415 whole entry): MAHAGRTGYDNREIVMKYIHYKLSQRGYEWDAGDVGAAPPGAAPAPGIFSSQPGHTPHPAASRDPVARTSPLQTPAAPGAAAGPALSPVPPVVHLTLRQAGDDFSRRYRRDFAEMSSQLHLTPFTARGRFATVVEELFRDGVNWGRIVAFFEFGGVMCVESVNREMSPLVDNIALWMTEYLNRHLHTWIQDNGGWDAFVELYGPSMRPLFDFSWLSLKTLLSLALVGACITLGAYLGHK

Ki [1]: 1230 nM
Structure (SMILES): O=C(O[C@H]1Cc2c(O)cc(O)cc2OC1c1cc(O)c(=O)c2c(O)c(O)cc([C@H]3Oc4cc(O)cc(O)c4C[C@H]3O)c2c1)c1cc(O)c(O)c(O)c1 (some centres not stated)

Ki [1]: 1290 nM
Structure (SMILES): COC(=O)NC(CCSC)C(=O)Oc1ccc(Nc2nc3c(s2)C(=O)c2ccccc2C3=O)cc1 (configuration not stated)

Structure (SMILES): CC[C@H](C)[C@H](NC(=O)[C@H](CC(N)=O)NC(=O)[C@H](CCCNC(=N)N)NC(=O)[C@@H](NC(=O)[C@@H](NC(=O)[C@H](CC(=O)O)NC(=O)[C@@H](N)CCC(=O)O)[C@@H](C)CC)[C@@H](C)CC)C(=O)N[C@@H](C)C(=O)N[C@@H](CCCNC(=N)N)C(=O)N[C@@H](Cc1cnc[nH]1)C(=O)N[C@@H](CC(C)C)C(=O)N[C@@H](C)C(=O)N[C@@H](CCC(N)=O)C(=O)N[C@H](C(=O)NCC(=O)N[C@@H](CC(=O)O)C(=O)N[C@@H](CO)C(=O)N[C@@H](CCSC)C(=O)N[C@@H](CC(=O)O)C(=O)N[C@@H](CCCNC(=N)N)C(=O)O)C(C)C
Activity (KB [2]): Active

Structure (SMILES): Oc1cc(O)c2c(c1)O[C@H](c1ccc(O)c(O)c1)[C@H](O)C2 [(-)-EPICATECHIN]
Ki [1]: > 100000 nM

Structure (SMILES): CN(C)CC[C@H](CSc1ccccc1)Nc1ccc(S(=O)(=O)NC(=O)c2ccc(N3CCN(Cc4ccccc4-c4ccc(Cl)cc4)CC3)cc2)cc1[N+](=O)[O-] [ABT 737]
Activity (Eu-Myc [3]): inactive
Activity (Eu-Myc [4]): Active
Activity (Eu-Myc [5]): inactive
Activity (KB [6]): 58%
Activity (KB [7]): 72%
Activity (KB [8]): inactive
Activity (KB [9]): inactive
Activity (KB [10]): Active
Activity (KB [11]): 9%
Activity (KB [12]): 8%

Structure (SMILES): CCCC[C@H]1C(=O)O[C@H](C)[C@H](NC(=O)c2cccc(NC=O)c2O)C(=O)O[C@@H](C)[C@@H]1OC(=O)CC(C)C [ANTIMYCIN A3]
Ki [1]: 832 nM

Structure (SMILES): CC(C)C[C@H](NC(=O)[C@H](Cc1ccccc1)NC(=O)c1cnccn1)B(O)O [BORTEZOMIB]
Activity [13]: 42%
Activity [14]: 14%
